Screening data as filed in PubChem BioAssay.
This is a sample that favours compounds with a hit; in the whole collection about 3.1% have one here.
OX1R antag-1 – blocks the human orexin 1 receptor; O43613; OX1R-expressing cells, FRET antagonist read-out; inhibition, % at 6.6 µM; actives 1.8% (n = 330,000); in the data active means inhibition mostly above about 38%, no sharp cut-off; inactive means mostly below about 40%;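 further: 0% = agonist challenge alone and 100% = reference antagonist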
Target sequence (O43613 whole entry, looked up): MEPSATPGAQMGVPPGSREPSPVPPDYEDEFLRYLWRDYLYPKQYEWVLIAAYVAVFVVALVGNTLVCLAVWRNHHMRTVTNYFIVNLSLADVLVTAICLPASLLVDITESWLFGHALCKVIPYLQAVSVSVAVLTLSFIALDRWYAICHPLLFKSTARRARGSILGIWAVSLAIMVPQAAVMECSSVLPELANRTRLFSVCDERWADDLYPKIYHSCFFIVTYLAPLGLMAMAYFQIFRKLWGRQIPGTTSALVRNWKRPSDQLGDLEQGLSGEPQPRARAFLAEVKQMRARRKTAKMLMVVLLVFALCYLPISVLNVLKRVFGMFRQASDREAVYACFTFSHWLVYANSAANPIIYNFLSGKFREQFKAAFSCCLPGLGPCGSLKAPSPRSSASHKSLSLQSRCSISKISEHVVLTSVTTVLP
OX1R antag-2 – blocks the human orexin 1 receptor; O43613; CHO/OX1R cells, Fluo-8 calcium fluorescence, orexin A; inhibition, % at 5 µM; actives 0.43% (n = 330,000);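 active means inhibition above its plate's threshold, mean inhibition of all tested compounds on the plate plus 3 SD, cut at about 37% in these data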;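 further: 0% = orexin A challenge wells and 100% = SB-334867-A antagonist wells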
CHO parental Ca – counter-screen for OX1R antagonists: effect in parental CHO cells; parental CHO-K1, ATP-induced calcium, Fluo-8 fluorescence; inhibition, % at 5.6 µM; actives 0.63% (n = 330,000); AID 463079;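 active means inhibition above that plate's mean sample inhibition plus 3 SD, cut at about 26% in these data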;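 further: 0% = ATP-challenged DMSO wells and 100% = DMSO wells without ATP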
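Test system: parental CHO cells; detection: calcium-sensitive Fluo-8 fluorescence; evaluation: percent inhibition of calcium signal; also added: ATP as calcium-mobilizing challenge; repeats: one well per compound; control set: ATP-challenged DMSO wells low, unchallenged DMSO wells high; compound: single nominal dose of 5.6 µM per compound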
GalR3 antag – antagonists of human GalR3 | O60755 | inhibition, % at 3 µM | HEK293 GalR3-CNG cAMP membrane potential fluorescence; galR3 body fused to GalR1 C-terminus | AID 651719 | actives 0.44% (n = 360,000);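 active means inhibition above the screen-wide average plus 3 SD, cut at about 13% in these data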;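 further: forskolin and galanin both at EC90 stimulate the cells; cAMP rise reported by CNG channel membrane potential dye signal; 0% = forskolin plus galanin with DMSO and 100% = forskolin alone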
GPR7 antagonist – blocks human GPR7 receptor signaling; P48145; GPR7-expressing cells, fluorescence antagonist assay; actives 1.1% (n = 290,000); inhibition, % at 4.4 µM; in the data active means inhibition above about 16%, passing the limit was not always enough;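 further: cells stimulated with the agonist NPW; 0% = agonist with vehicle and 100% = vehicle without agonist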
* = called active by the depositor.

`O=C(COC(=O)[C@H](Cc1ccccc1)NC(=O)c1ccco1)Nc1ccccc1` gave OX1R antag-1 3, OX1R antag-2 -22, CHO parental Ca -9 and GalR3 antag 5.
`[O-][N+]1=c2ccc(Nc3ccccc3)cc2=NC12CCCCC2` gave OX1R antag-1 47*, OX1R antag-2 -10, CHO parental Ca -19, GalR3 antag -6 and GPR7 antagonist -10.
Screening Cc1cc(C)n2ncc(-c3cccc(Br)c3)c2n1 returned OX1R antag-1 24, OX1R antag-2 -46, CHO parental Ca -27, GalR3 antag -5 and GPR7 antagonist -12.
Nc1nc(Nc2cccc(F)c2)nc2ccccc12 was read as OX1R antag-1 57*, OX1R antag-2 3, CHO parental Ca -9, GalR3 antag -5 and GPR7 antagonist -10.
Screening COc1cccc(/C=N/Nc2nnc3c(n2)[nH]c2ccccc23)c1OC returned OX1R antag-1 45*, OX1R antag-2 2, CHO parental Ca -13, GalR3 antag -1 and GPR7 antagonist -7.
O=c1[nH]c2c(=O)[nH]cnc2nc1-c1ccccc1 was read as OX1R antag-1 40*, OX1R antag-2 0, CHO parental Ca -6 and GalR3 antag -4.
CSc1nsc(SCC(=O)Nc2ccccc2C(=O)O)n1 was read as OX1R antag-1 10, OX1R antag-2 -13, CHO parental Ca -4, GalR3 antag -9 and GPR7 antagonist 0.
`CN(C)C(CNC(=O)c1ccc2c(c1)S(=O)(=O)c1ccccc1C2=O)c1ccco1` (stereo not given) gave OX1R antag-1 74*, OX1R antag-2 -26, CHO parental Ca -18, GalR3 antag -4 and GPR7 antagonist -5.
For CC(C)c1ccccc1-n1c(SCC(=O)N2CCc3ccccc3C2)nc2ccccc2c1=O the results were OX1R antag-1 73*, OX1R antag-2 24, CHO parental Ca -13, GalR3 antag -4 and GPR7 antagonist 18.
For O=C(Nc1ccc(F)cc1)Nc1cc(OCC(F)(F)F)cc(OCC(F)(F)F)c1 the results were OX1R antag-1 31, OX1R antag-2 13, CHO parental Ca 40*, GalR3 antag -5 and GPR7 antagonist 16.
CCc1nnc2n1N=C(c1ccc([N+](=O)[O-])cc1)CS2 was read as OX1R antag-1 56*, OX1R antag-2 -12, CHO parental Ca -11, GalR3 antag -2 and GPR7 antagonist -11.
For Nc1c(C(=O)c2ccc(Br)cc2)oc2ccccc12 the results were OX1R antag-1 27, OX1R antag-2 -4, CHO parental Ca -9, GalR3 antag -7 and GPR7 antagonist -9.
COc1ccc(NC(=O)c2ccc(-n3cnnn3)cc2)c([N+](=O)[O-])c1 was read as OX1R antag-1 32, OX1R antag-2 -23, CHO parental Ca -6, GalR3 antag -9 and GPR7 antagonist 3.
COc1ccc(-c2cn3cc(C(=O)NN)ccc3n2)cc1 was read as OX1R antag-1 27, OX1R antag-2 57*, CHO parental Ca 54*, GalR3 antag -1 and GPR7 antagonist -21.
Cc1cc(NC(=O)COC(=O)CC2CCCC2)c([N+](=O)[O-])cc1C was read as OX1R antag-1 2, OX1R antag-2 -24, CHO parental Ca -13, GalR3 antag -2 and GPR7 antagonist -25.
Screening Cc1nc(SCc2nc3ccc(Cl)cc3[nH]2)c2oc3ccccc3c2n1 returned OX1R antag-1 28, OX1R antag-2 1, CHO parental Ca -14 and GalR3 antag 8.
Screening CCCCN(c1nc2ccccc2nc1Cl)S(=O)(=O)c1ccc(C)cc1 returned OX1R antag-1 15, OX1R antag-2 1, CHO parental Ca 54*, GalR3 antag -16 and GPR7 antagonist -11.
CCOC(OCC)c1cn(Cc2ccc(C(=O)c3ccccc3)cc2)nn1 was read as OX1R antag-1 33, OX1R antag-2 4, CHO parental Ca 44*, GalR3 antag -8 and GPR7 antagonist 10.
For CCC(C)Sc1cccc(-c2nc3ccc(Cl)cn3c2NCc2ccccc2)c1 (stereo not given) the results were OX1R antag-1 44, OX1R antag-2 -22 and CHO parental Ca -17.
CC1CN(C(=O)CCC(=O)N2CCN(c3ccccn3)CC2)c2ccccc2O1 (stereo not given) was read as OX1R antag-1 1, OX1R antag-2 -25, CHO parental Ca -12 and GPR7 antagonist -3.
For CC1(C)Oc2cc(N)c([N+](=O)[O-])cc2O1 the results were OX1R antag-1 43, OX1R antag-2 -10, CHO parental Ca 11, GalR3 antag 2 and GPR7 antagonist -17.
For COc1ccccc1CCn1cnc(-c2ccc(F)cc2)c1C(C)C the results were GalR3 antag -9.
`CCOc1ccc2nc(NC(=O)C(NS(=O)(=O)c3cccs3)C(C)C)sc2c1` (stereo not given) gave OX1R antag-1 9, OX1R antag-2 -17, CHO parental Ca -19 and GPR7 antagonist -10.
For COc1ccc(-c2cc(C(=O)Nc3c(Cl)cc(Cl)cc3Cl)c3ccccc3n2)cc1OC the results were OX1R antag-1 3, OX1R antag-2 -39, CHO parental Ca -24, GalR3 antag -2 and GPR7 antagonist -14.
